Results reported in ChEMBL document CHEMBL1145823, “Docking and database screening reveal new classes of Plasmodium falciparum dihydrofolate reductase inhibitors” (J Med Chem, 2003).
Values after ≈ are worked out from the molar mass of the structure shown. Active and inactive are the calls of the source. The rule behind the calls is not given here.

What was measured:
[1] = target: Bifunctional dihydrofolate reductase-thymidylate synthase (Plasmodium falciparum K1, UniProt P13922, A16V); assay: Inhibition constant against PfDHFR (Plasmodium falciparum dihydrofolate reductase) with single A16V mutation
Outline: (§1)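 Recombinant wild-type or mutant PfDHFR, expressed in bacteria (induction at 20 °C for 20 h) and purified on methotrexate-Sepharose. Spectrophotometric assay in 50 mM TES pH 7.0, 75 mM β-mercaptoethanol, 1 mg/mL BSA, with 100 μM each H2-folate and NADPH. Started with enzyme (0.6–1 nM). Ki from IC50 = Ki(1+[S]/Km), assuming competitive binding.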

[2] = target: Bifunctional dihydrofolate reductase-thymidylate synthase (Plasmodium falciparum K1, UniProt P13922, S108T); assay: Inhibition constant against PfDHFR (Plasmodium falciparum dihydrofolate reductase) with single S108T mutation; outline: as §1
[3] = target: Bifunctional dihydrofolate reductase-thymidylate synthase (Plasmodium falciparum K1, UniProt P13922, C59R/I164L/S108N); assay: Inhibition constant against PfDHFR (Plasmodium falciparum dihydrofolate reductase) with triple (C59R + S108N + I164L) mutations; outline: as §1
[4] = target: Bifunctional dihydrofolate reductase-thymidylate synthase (Plasmodium falciparum K1, UniProt P13922, A16V/S108T); assay: Inhibition constant against PfDHFR (Plasmodium falciparum dihydrofolate reductase) with double (A16V + S108T) mutations; outline: as §1
[5] = target: Bifunctional dihydrofolate reductase-thymidylate synthase (Plasmodium falciparum K1, UniProt P13922); assay: Inhibition constant against wild-type PfDHFR (Plasmodium falciparum dihydrofolate reductase); outline: as §1
[6] = target: Bifunctional dihydrofolate reductase-thymidylate synthase (Plasmodium falciparum K1, UniProt P13922, C59R/I164L/N51I/S108N); assay: Inhibition constant against PfDHFR (Plasmodium falciparum dihydrofolate reductase) with quadruple (N51I + C59R + S108N + I164L) mutations; outline: as §1
[7] = target: Bifunctional dihydrofolate reductase-thymidylate synthase (Plasmodium falciparum K1) (UniProt P13922); assay: Inhibition constant for PfDHFR (Plasmodium falciparum dihydrofolate reductase) with quadruple (N51I + C59R + S108N + I164L) mutations; Not active
Outline: as §1, with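 “nM). […]” for “nM).”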

[8] = target: Bifunctional dihydrofolate reductase-thymidylate synthase (Plasmodium falciparum K1) (UniProt P13922); assay: Inhibition constant for PfDHFR (Plasmodium falciparum dihydrofolate reductase) with double (A16V + S108T) mutations; Not active
Outline: as §1, with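 “nM). […]” for “nM).”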

[9] = target: Bifunctional dihydrofolate reductase-thymidylate synthase (Plasmodium falciparum K1) (UniProt P13922); assay: Inhibition constant for PfDHFR (Plasmodium falciparum dihydrofolate reductase) with single A16V mutation; Not active
Outline: as §1, with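 “nM). […]” for “nM).”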

[10] = target: Bifunctional dihydrofolate reductase-thymidylate synthase (Plasmodium falciparum K1) (UniProt P13922); assay: Inhibition constant for PfDHFR (Plasmodium falciparum dihydrofolate reductase) with triple (C59R + S108N + I164L) mutations; Not active
Outline: as §1, with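 “nM). […]” for “nM).”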

[11] = target: Bifunctional dihydrofolate reductase-thymidylate synthase (Plasmodium falciparum K1) (UniProt P13922); assay: Inhibition constant against wild-type PfDHFR (Plasmodium falciparum dihydrofolate reductase); Not active
Outline: as §1, with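 “nM). […]” for “nM).”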

[12] = target: Bifunctional dihydrofolate reductase-thymidylate synthase (Plasmodium falciparum K1) (UniProt P13922); assay: Inhibition constant for PfDHFR (Plasmodium falciparum dihydrofolate reductase) with single S108T mutation; Not active
Outline: as §1, with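 “nM). […]” for “nM).”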

[13] = target: Bifunctional dihydrofolate reductase-thymidylate synthase (Plasmodium falciparum K1) (UniProt P13922); assay: Inhibition constant for PfDHFR (Plasmodium falciparum dihydrofolate reductase) with triple (C59R + S108N + I164L) mutations at a concentration of 100 uM; Not active
Outline: as §1, with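 “nM). […]” for “nM).”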

[14] = target: Bifunctional dihydrofolate reductase-thymidylate synthase (Plasmodium falciparum K1) (UniProt P13922); assay: Inhibition constant for PfDHFR (Plasmodium falciparum dihydrofolate reductase) with single S108T mutation at a concentration of 100 uM; Not active
Outline: as §1, with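 “nM). […]” for “nM).”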

[15] = target: Bifunctional dihydrofolate reductase-thymidylate synthase (Plasmodium falciparum K1) (UniProt P13922); assay: Inhibition constant against wild-type PfDHFR (Plasmodium falciparum dihydrofolate reductase) at a concentration of 100 uM; Not active
Outline: as §1, with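 “nM). […]” for “nM).”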

[16] = target: Bifunctional dihydrofolate reductase-thymidylate synthase (Plasmodium falciparum K1) (UniProt P13922); assay: Inhibition constant for PfDHFR (Plasmodium falciparum dihydrofolate reductase) with double (A16V + S108T) mutations at a concentration of 100 uM; Not active
Outline: as §1, with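 “nM). […]” for “nM).”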

[17] = target: Bifunctional dihydrofolate reductase-thymidylate synthase (Plasmodium falciparum K1) (UniProt P13922); assay: Inhibition constant for PfDHFR (Plasmodium falciparum dihydrofolate reductase) with single A16V mutation at a concentration of 100 uM; Not active
Outline: as §1, with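 “nM). […]” for “nM).”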

[18] = target: Bifunctional dihydrofolate reductase-thymidylate synthase (Plasmodium falciparum K1) (UniProt P13922); assay: Inhibition constant against wild-type PfDHFR (Plasmodium falciparum dihydrofolate reductase); Inactive
Outline: as §1, with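 “nM). […]” for “nM).”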

[19] = target: Bifunctional dihydrofolate reductase-thymidylate synthase (Plasmodium falciparum K1) (UniProt P13922); assay: Inhibition constant for resistant mutant PfDHFR (Plasmodium falciparum dihydrofolate reductase); Inactive
Outline: as §1, with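 “nM). […]” for “nM).”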

[20] = target: Bifunctional dihydrofolate reductase-thymidylate synthase (Plasmodium falciparum K1) (UniProt P13922); assay: Inhibition constant for resistant mutant PfDHFR (Plasmodium falciparum dihydrofolate reductase) at 750 uM; Inactive
Outline: as §1, with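 “nM). […]” for “nM).”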

[21] = target: Bifunctional dihydrofolate reductase-thymidylate synthase (Plasmodium falciparum K1) (UniProt P13922); assay: Inhibition constant against wild-type PfDHFR (Plasmodium falciparum dihydrofolate reductase) at 750 uM; Inactive
Outline: as §1, with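 “nM). […]” for “nM).”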

[22] = Determined the solubility of the compound; assay type: ADME; conditions: read-out: S

Chain of Bifunctional dihydrofolate reductase-thymidylate synthase (Plasmodium falciparum K1, UniProt P13922) (P13922 whole entry): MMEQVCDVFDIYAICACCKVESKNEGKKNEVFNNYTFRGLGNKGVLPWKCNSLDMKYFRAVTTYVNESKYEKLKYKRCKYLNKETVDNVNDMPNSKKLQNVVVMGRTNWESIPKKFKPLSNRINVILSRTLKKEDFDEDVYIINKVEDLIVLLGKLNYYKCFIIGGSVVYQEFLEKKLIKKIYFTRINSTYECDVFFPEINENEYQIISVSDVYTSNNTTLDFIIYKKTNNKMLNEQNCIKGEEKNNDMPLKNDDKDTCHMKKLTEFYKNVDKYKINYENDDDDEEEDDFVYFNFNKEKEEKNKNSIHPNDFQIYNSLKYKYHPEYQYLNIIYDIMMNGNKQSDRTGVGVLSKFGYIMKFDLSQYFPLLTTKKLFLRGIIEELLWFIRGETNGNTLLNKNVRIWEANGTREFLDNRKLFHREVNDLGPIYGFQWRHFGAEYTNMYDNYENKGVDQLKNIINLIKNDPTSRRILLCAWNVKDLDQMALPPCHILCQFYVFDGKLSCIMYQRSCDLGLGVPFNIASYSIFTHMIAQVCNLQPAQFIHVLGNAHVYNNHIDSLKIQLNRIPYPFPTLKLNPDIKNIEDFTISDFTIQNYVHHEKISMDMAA
Chain of Bifunctional dihydrofolate reductase-thymidylate synthase (Plasmodium falciparum K1, UniProt P13922, A16V/S108T) (P13922 whole entry, looked up, stated change not applied): as the sequence (P13922 whole entry) above
Chain of Bifunctional dihydrofolate reductase-thymidylate synthase (Plasmodium falciparum K1) (P13922 whole entry, looked up): as the sequence (P13922 whole entry) above
Chain of Bifunctional dihydrofolate reductase-thymidylate synthase (Plasmodium falciparum K1, UniProt P13922, S108T) (P13922 whole entry, looked up, stated change not applied): as the sequence (P13922 whole entry) above
Chain of Bifunctional dihydrofolate reductase-thymidylate synthase (Plasmodium falciparum K1, UniProt P13922, C59R/I164L/N51I/S108N) (P13922 whole entry, looked up, stated change not applied): as the sequence (P13922 whole entry) above
Chain of Bifunctional dihydrofolate reductase-thymidylate synthase (Plasmodium falciparum K1, UniProt P13922, C59R/I164L/S108N) (P13922 whole entry, looked up, stated change not applied): as the sequence (P13922 whole entry) above
Chain of Bifunctional dihydrofolate reductase-thymidylate synthase (Plasmodium falciparum K1, UniProt P13922, A16V) (P13922 whole entry A16V): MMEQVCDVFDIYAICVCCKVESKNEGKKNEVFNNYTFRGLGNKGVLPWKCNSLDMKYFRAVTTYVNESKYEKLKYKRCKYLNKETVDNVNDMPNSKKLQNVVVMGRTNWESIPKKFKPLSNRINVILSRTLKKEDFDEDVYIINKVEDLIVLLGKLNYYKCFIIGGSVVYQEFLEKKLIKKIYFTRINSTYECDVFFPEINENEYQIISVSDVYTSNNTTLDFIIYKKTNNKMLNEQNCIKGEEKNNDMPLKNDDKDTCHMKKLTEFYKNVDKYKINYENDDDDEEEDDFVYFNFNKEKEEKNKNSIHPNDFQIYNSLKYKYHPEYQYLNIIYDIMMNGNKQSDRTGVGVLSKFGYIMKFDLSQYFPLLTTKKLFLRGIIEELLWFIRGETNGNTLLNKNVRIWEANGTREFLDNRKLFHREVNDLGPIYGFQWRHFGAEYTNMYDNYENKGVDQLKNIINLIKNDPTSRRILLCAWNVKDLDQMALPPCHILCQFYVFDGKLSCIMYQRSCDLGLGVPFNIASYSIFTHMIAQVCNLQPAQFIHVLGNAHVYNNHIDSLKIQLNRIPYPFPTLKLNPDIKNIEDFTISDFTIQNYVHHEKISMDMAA

Structure (SMILES) | Ki [1] [µM] | Ki [2] [µM] | Ki [3] [µM] | Ki [4] [µM] | Ki [5] [µM] | Ki [6] [µM] | other results
N/C(=N\O)c1cccc(CS(=O)(=O)c2ccc(Cl)cc2)c1 | 38 | 30 | 105 | 106 | 102 | 34.5 | 
NC(=O)Nc1ccc(Oc2ncc(C(F)(F)F)cc2Cl)cc1 |  |  |  |  |  |  | NA [7]: inactive; NA [8]: inactive; NA [9]: inactive; NA [10]: inactive; NA [11]: inactive; NA [12]: inactive
NC1=NC(c2ccccc2)C(C(=O)c2ccccc2)N1 (stereo not drawn) |  |  |  |  |  |  | NA [7]: inactive; NA [13]: inactive; NA [14]: inactive; NA [15]: inactive; NA [16]: inactive; NA [17]: inactive
Sc1nnc(-c2ccccc2)c(-c2ccccc2)n1 |  |  |  |  |  |  | IA [18]: inactive; IA [19]: inactive
NC(=S)N/N=C/c1ccccc1 [PHENYLTHIOSEMICARBAZONE] | 29.6 | 9 | 28.9 | 50 | 23.6 | 37.2 | 
Cc1nc(S)nc(O)c1Cc1c(F)cccc1Cl |  |  |  |  |  |  | IA [20]: inactive; IA [21]: inactive
NC(=O)NC(=O)Cc1ccccc1 |  |  |  |  |  |  | NA [7]: inactive; NA [8]: inactive; NA [9]: inactive; NA [10]: inactive; NA [11]: inactive; NA [12]: inactive
NC(=O)Nc1ccc(Cc2ccc(NC(N)=O)cc2)cc1 |  |  |  |  |  |  | NA [7]: inactive; NA [8]: inactive; NA [9]: inactive; NA [10]: inactive; NA [11]: inactive; NA [12]: inactive
N/C(=N/O)c1ccc(Oc2c(Cl)cncc2Cl)cc1 | 23.6 | 16 | 24.4 | 6.2 | 25.2 | 27.8 | 
NNc1nc2ccccc2nc1NN | 3.4 | 0.8 | 2.7 | 11.4 | 3.6 | 9.7 | 
N=C(S)N/N=C/c1ccc(Oc2ncc(C(F)(F)F)cc2Cl)cc1 | 6.8 | 2.3 | 12.5 | 34 |  | 9.3 | 
Nc1nccc(-c2csc(COc3ccc(Cl)cc3)n2)n1 |  |  |  |  |  |  | solubility [22]: 25 µM (≈ 7.97 µg/mL)
C/C(=N\N=C(/N)S)c1ccc(Oc2c(Cl)cncc2Cl)cc1 | 0.7 | 1 | 0.6 | 2.1 | 0.9 | 1.5 | 
N=C(NO)c1ccc(Oc2cc(Cl)cc(Cl)c2)c([N+](=O)[O-])c1 | 36.8 | 4.2 | 22.2 | 9.8 |  | 32.6 | 
C=CCNC(=S)NNC(=O)c1cccn(Cc2cccc(Cl)c2)c1=O | 13 | 1.7 | 10 | 17 | 15.2 | 10.6 | 
Oc1nnc(-c2ccccc2)c(-c2ccccc2)n1 |  |  |  |  |  |  | IA [18]: inactive; IA [19]: inactive
N/N=C(\S)Nc1ccc(OCc2ccccc2)cc1 | 15.4 | 5.2 | 13.4 | 55.6 | 13.7 | 26.5 | 
N=c1nc(N)nc(Nc2ccccc2)n1-c1ccccc1 |  |  |  |  |  |  | IA [18]: inactive; IA [19]: inactive
C/N=C(\S)NNC(=O)c1cccn(Cc2cccc(Cl)c2)c1=O | 5.9 | 1.8 | 7.1 | 13.6 | 11.3 | 19.4 | 
CC1(C)N=C(N)N=C(N)N1c1ccc(Cl)cc1 [CYCLOGUANIL] | 0.57 | 0.0016 | 1.14 | 2.13 |  | 0.73 | 
N=C(NO)c1ccc(CNC(=O)c2ccc(Cl)cc2)cc1 | 58 | 12.3 | 93 | 57 | 77.2 | 36.6 | 
CNC(=O)Nc1ccc(Cc2ccc(NC(=O)NC)cc2)cc1 |  |  |  |  |  |  | NA [7]: inactive; NA [8]: inactive; NA [9]: inactive; NA [10]: inactive; NA [11]: inactive; NA [12]: inactive
COC(=O)c1sccc1-c1ccc(/C(C)=N/NC(N)=O)o1 | 15.3 | 4.2 | 7.5 | 19.7 |  | 16 | 
